Assay results gathered from unrelated publications.
Compare with care: the assays were run in different laboratories.
CDK3 with cyclin E: Cyclin-dependent kinase 3, with cyclin E (CDK3, Homo sapiens, UniProt Q00526)
CDK3: Cyclin-dependent kinase 3 (CDK3, Homo sapiens, UniProt Q00526)

SMILES | target | read-out | mode | technique | tested at | quantity | result
CCCS(=O)(=O)Nc1ccc(F)c(C(=O)c2c[nH]c3ncc(-c4ccc(Cl)cc4)cc23)c1F | CDK3 with cyclin E | enzyme activity | inhibitor |  | 1 µM | inhibition | < 10%
CNC(=O)c1cc(Oc2ccc(NC(=O)Nc3ccc(Cl)c(C(F)(F)F)c3)cc2)ccn1 | CDK3 with cyclin E | enzyme activity | inhibitor |  | 0.3 µM | inhibition | -6%
Cc1ccc(C(=O)NCc2ccsc2)cc1C#Cc1cn(C(C)C)c2ncnc(N)c12 | CDK3 with cyclin E | enzyme activity | inhibitor |  | 1 µM | activity vs control | 98%
O=C(Nc1cnn(-c2csc(C(=O)NC3COC3)c2)c1)Nc1c(F)cccc1Cl | CDK3 with cyclin E | enzyme activity | inhibitor |  | 5 µM | remaining activity | 92.2%
CS(=O)(=O)NCC[C@H](NC(=O)c1cncc2c1cnn2-c1ccc(F)cc1)c1ccnc(S(C)(=O)=O)c1 | CDK3 | cell-free assay |  | competition with immobilised ligand | 1 µM | remaining binding | 100%
Cc1ccc(Nc2nccc(N(C)c3ccc4c(C)n(C)nc4c3)n2)cc1S(N)(=O)=O | CDK3 with cyclin E | enzyme activity | inhibitor |  | 10 µM | inhibition | 8%
O=C1NC(=O)c2cc(Nc3ccc(F)cc3)c(Nc3ccc(F)cc3)cc21 | CDK3 with cyclin E | cell-free assay |  |  | 0.5 µM | remaining signal | 98.9%
COc1cccc(CNC(=O)c2nc3scc(COCc4ccc(C(=O)O)cc4)c3c(=O)[nH]2)c1 | CDK3 | cell-free assay |  | competition with immobilised ligand | 1 µM | remaining binding | 100%
CC(C)(C)c1nc(-c2cccc(NS(=O)(=O)c3c(F)cccc3F)c2F)c(-c2ccnc(N)n2)s1 | Cyclin-dependent kinase 3, with cyclin E1 (CDK3, Homo sapiens, UniProt Q00526) | enzyme activity | inhibitor | radiometric | 1 µM | remaining activity | 103%
Nc1ncnc2occ(-c3ccc(NC(=O)Nc4cc(C(F)(F)F)ccc4F)cc3)c12 | CDK3 | cell-free assay | inhibitor |  | 20 µM | remaining signal | 0.05%
Oc1cccc(-c2nc(N3CCOCC3)c3oc4ncccc4c3n2)c1 | CDK3 with cyclin E | cell-free assay |  |  | 0.5 µM | remaining signal | 93.9%
NS(=O)(=O)c1cc(NC(=O)Cc2ccccc2)ccc1Oc1cccc(Cl)c1 | CDK3 | cell-free assay |  | competition with immobilised ligand | 1 µM | remaining binding | 92%
Cc1sc(C(=O)NC2COC2)cc1-n1cc(NC(=O)Nc2c(F)cccc2Cl)cn1 | CDK3 with cyclin E | enzyme activity | inhibitor |  | 10 µM | remaining activity | 91.2%
CCCCN(CCCC)C(=O)CN1C[C@H](c2cc(OC)c3c(c2)OCO3)[C@@H](C(=O)O)[C@@H]1CC(C)(C)CCC | CDK3 | cell-free assay |  | competition with immobilised ligand | 1 µM | remaining binding | 100%
Cc1ccc(NC(=O)c2ccc(C)c(C(F)(F)F)c2)cc1C#Cc1nn(C2CCC(O)CC2)c2ncnc(N)c12 (stereo not drawn) | CDK3 with cyclin E | cell-free assay |  |  | 10 µM | remaining signal | 93%
